Measurements reported in ChEMBL document CHEMBL2029215, “Synthesis, reactive oxygen species generation and copper-mediated nuclease activity profiles of 2-aryl-3-amino-1,4-naphthoquinones” (Bioorg Med Chem Lett, 2012).
Active and inactive are the calls of the source. The rule behind the calls is not given here.

How the values were obtained:
[1] = Superoxide release activity in potassium phosphate buffer at pH 7.4 and 25 uM after 30 mins by […]
In short: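 Compound incubated in pH 7.4 buffer. Superoxide detected by luminol-based chemiluminescence.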

[2] = Hydrogen peroxide release activity in potassium phosphate buffer at pH 7.4 after 60 mins by […] based colorimetric assay; assay type: physicochemical; details: pH 7.4, 1 h
In short: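 Compound incubated in pH 7.4 buffer for 1 h. H2O2 then estimated with a xylenol orange-based colorimetric method.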

Nucleic Acid [3] = assay: Induction of DNA damage in Escherichia coli pBR322 assessed as supercoiled DNA cleavage at 25 uM after 24 hrs by agarose gel electrophoresis; assay type: nucleic-acid assay
In short: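 Compound at 25 µM without Cu(II) and with no added reducing agent, incubated with supercoiled pBR322 plasmid DNA. Damage assessed as cleavage of supercoiled form on gel.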

Nucleic Acid [4] = assay: Induction of DNA damage in Escherichia coli pBR322 assessed as supercoiled DNA cleavage at 25 uM after 24 hrs by agarose gel electrophoresis in presence of Cu2+; assay type: nucleic-acid assay
In short: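 Compound with Cu(II) at 1:1, no added reducing agent. Mixture holds 100 ng form I pBR322 in 10 mM MOPS, pH 7.4, incubated 37 °C for 24 h. Supercoiled-to-nicked (form II) cleavage read on gel against a DNA-only lane.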

[5] = Hydrogen peroxide release activity in potassium phosphate buffer at pH 7.4 after 60 mins by […] based colorimetric assay in presence of catalase; assay type: physicochemical; details: pH 7.4, 1 h
In short: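 Compound incubated at pH 7.4 for 1 h. Reaction mixture then treated with catalase before the xylenol orange colorimetric read-out for H2O2.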

Nucleic Acid [6] = assay: Induction of DNA damage in Escherichia coli pBR322 assessed as supercoiled DNA cleavage at 10 uM after 24 hrs by agarose gel electrophoresis in presence of Cu2+; assay type: nucleic-acid assay
In short: (§1)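 Concentration course of 1–10 µM compound with an equimolar amount of Cu(II). Mixture holds 100 ng supercoiled pBR322 plasmid (form I) in 10 mM MOPS, pH 7.4, incubated 37 °C for 24 h. Cleavage to nicked form II read on gel against a DNA-only lane.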

Nucleic Acid [7] = assay: Induction of DNA damage in Escherichia coli pBR322 assessed as supercoiled DNA cleavage at 1 uM after 24 hrs by agarose gel electrophoresis in presence of Cu2+; assay type: nucleic-acid assay; in short: as §1
[8] = Superoxide release activity in potassium phosphate buffer at pH 7.4 and 25 uM after 30 mins by […] in presence of superoxide dismutase
In short: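 Compound incubated in pH 7.4 buffer with superoxide dismutase present. Superoxide read by luminol-based chemiluminescence.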

SMILES	Activity [2]	Activity (Nucleic Acid [3])	Activity (Nucleic Acid [4])	also measured
C1CCNC1 [PYRROLIDINE]	Not Active			Activity [1]: inactive
COc1ccc(CNC2=C(c3ccccc3)C(=O)c3ccccc3C2=O)cc1	< 2 µM			
NC1=C(c2ccccc2)C(=O)c2ccccc2C1=O	< 2 µM			
O=C1C(Nc2ccc([N+](=O)[O-])cc2)=C(c2ccccc2)C(=O)c2ccccc21	< 2 µM			
O=C1C(NCc2ccccc2)=C(c2ccccc2)C(=O)c2ccccc21	< 2 µM	inactive	Active	
O=C1C(Nc2ccccc2)=C(c2ccccc2)C(=O)c2ccccc21	< 2 µM	inactive	Active	
CN(C)CCNC1=C(c2ccccc2)C(=O)c2ccccc2C1=O	< 2 µM			
O=C1C(NCc2ccc(Cl)cc2)=C(c2ccccc2)C(=O)c2ccccc21	< 2 µM			
O=C1C(c2ccccc2)=C(N2CCCC2)C(=O)c2ccccc21		inactive	Active	Activity (Nucleic Acid [6]): Active; Activity [1]: Active; Activity [5]: Active; Activity (Nucleic Acid [7]): Active; Activity [8]: Active
COc1ccc(NC2=C(c3ccccc3)C(=O)c3ccccc3C2=O)cc1	< 2 µM			
C=CCNC1=C(c2ccccc2)C(=O)c2ccccc2C1=O	< 2 µM			
O=C1C(c2ccccc2)=C(N2CCCCC2)C(=O)c2ccccc21		inactive	Active	

More lines, main results first:

Activity [2]	SMILES	Activity (Nucleic Acid [3])	Activity (Nucleic Acid [4])	also measured
< 2 µM	CCCCNC1=C(c2ccccc2)C(=O)c2ccccc2C1=O			
Not Active	CN1CCCC1 [N-METHYL PYRROLIDINE (NMP)]			Activity [1]: inactive
Active	COc1ccccc1C1=C(N2CCCC2)C(=O)c2ccccc2C1=O	inactive	Active	Activity [5]: Active
Active	O=C1C(c2ccc(F)cc2)=C(N2CCCC2)C(=O)c2ccccc21	inactive	Active	Activity [5]: Active
Active	COc1ccc(C2=C(N3CCCC3)C(=O)c3ccccc3C2=O)cc1	inactive	Active	Activity [5]: Active
< 2 µM	CCCNC1=C(c2ccccc2)C(=O)c2ccccc2C1=O	inactive	Active	
